ARFGAP1 inhibitor – inhibits rat ARF GTPase activating protein 1. Q62848. Arfgap1-stimulated ARF1 GTP hydrolysis, GDP FP detection. inhibition, % at 16.5 µM. actives 0.26% (n = 360,000);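 active = inhibition above a per-plate limit, mean inhibition of low control wells plus 3 SD, cut at about 25% in these data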;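 also: 0% = DMSO wells with enzyme and 100% = wells lacking Arfgap1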
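Material: rat Arfgap1 GAP domain (His6, aa 1-136), purified enzyme. Also added: human ARF1(Δ1-17)-GTP substrate. Compound dosing: 16.5 µM single point, 1.26% DMSO. Timing: enzyme reaction 120 min at 25 °C after 20 min preincubation. Signal: GDP detection by fluorescence polarization. Read-out basis: percent inhibition of GAP-stimulated GDP formation, scaled between DMSO and no-Arfgap1 medians.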
LEDGF integ inh – blocks HIV-1 LEDGF/p75-dependent DNA integration; TR-FRET IN-LEDGF/p75 DNA integration, Eu/Cy5; inhibition, % at 3.7 µM; actives 0.64% (n = 370,000); AID 743269;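 active = inhibition above the screen-wide mean plus 3 SD, cut at about 13% in these data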;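 also: signal is the Cy5 over europium emission ratio at 671 and 618 nm; 0% = plate median of compound wells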
ASAP1 GAP inh – blocks human ASAP1-stimulated Arf1 GTP hydrolysis. actives 0.19% (n = 360,000). Q9ULH1. inhibition, % at 16.5 µM. GDP FP detection; in the data active = inhibition above about 25%;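 also: 0% = vehicle with enzyme and substrate and 100% = no enzyme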
UHRF1 binding – UHRF1 methyl-DNA binding inhibition | Q96T88 | UHRF1 binding to methylated oligo, TR-FRET | inhibition, % at 4.4 µM | actives 0.75% (n = 370,000) | AID 687016; in the data active = inhibition above about 21%;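 also: UHRF1 SRA domain binding a hemimethylated CpG hairpin DNA probe; 0% = median of test compound wells and 100% = reference inhibitor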
Target sequence (Q96T88 whole entry, looked up, the tested form may be a part): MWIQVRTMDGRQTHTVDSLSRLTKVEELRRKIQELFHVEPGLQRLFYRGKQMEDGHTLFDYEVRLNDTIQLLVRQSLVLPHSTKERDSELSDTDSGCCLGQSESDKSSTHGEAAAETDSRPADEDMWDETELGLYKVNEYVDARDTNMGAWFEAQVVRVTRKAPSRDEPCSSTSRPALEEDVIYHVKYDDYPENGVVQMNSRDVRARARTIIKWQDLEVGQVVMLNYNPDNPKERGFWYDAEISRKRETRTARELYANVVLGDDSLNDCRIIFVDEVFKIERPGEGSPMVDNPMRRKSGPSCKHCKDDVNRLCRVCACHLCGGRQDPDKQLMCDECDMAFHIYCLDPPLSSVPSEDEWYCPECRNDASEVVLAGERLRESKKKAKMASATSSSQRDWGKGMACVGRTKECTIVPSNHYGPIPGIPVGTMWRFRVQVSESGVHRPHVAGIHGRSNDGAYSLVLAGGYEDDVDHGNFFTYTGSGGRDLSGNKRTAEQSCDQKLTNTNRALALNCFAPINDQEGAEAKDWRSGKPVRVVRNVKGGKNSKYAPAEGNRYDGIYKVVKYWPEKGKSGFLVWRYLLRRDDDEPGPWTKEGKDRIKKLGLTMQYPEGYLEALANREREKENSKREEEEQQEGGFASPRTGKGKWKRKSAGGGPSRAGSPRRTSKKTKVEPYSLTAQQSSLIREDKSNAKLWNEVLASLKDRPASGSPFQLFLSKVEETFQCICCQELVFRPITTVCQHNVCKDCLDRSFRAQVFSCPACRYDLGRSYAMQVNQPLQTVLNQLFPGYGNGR
TDP2 absorb – TDP2 (human) inhibition, absorbance primary screen; O95551; recombinant TDP2, T5PNP hydrolysis, p-nitrophenol absorbance 415 nm; inhibition, % at 12.8 µM; actives 0.34% (n = 370,000);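 active = inhibition above the mean of all tested compounds plus 3 SD, set per campaign, cut at about 25% in these data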;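 also: 0% = DMSO with enzyme and 100% = buffer with substrate but no TDP2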
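Material: recombinant human TDP2; quantity: TDP2 enzyme at 120 nM final; medium: Tris-HCl pH 7.5 with MgCl2; compound: single concentration, 12.8 µM nominal, with 1% DMSO; incubation: 2 h enzyme incubation at 37 °C; signal: epi absorbance; measure: percent inhibition; benchmarks: high control without enzyme, low control DMSO plus TDP2; repeats: singlicate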
MBD2 inh – blocks human MBD2 binding to methylated DNA; Q9UBB5; TR-FRET, MBD2 binding to methylated oligonucleotide; inhibition, % at 4.4 µM; actives 0.31% (n = 370,000); AID 686964; in the data active = inhibition above about 13%
* = called active by the depositor; · = not tested or not shown. Sampled rows, rich in hits. Any-hit rate of the full collection: about 2%.

SMILES	ARFGAP1 inhibitor	LEDGF integ inh	ASAP1 GAP inh	UHRF1 binding	TDP2 absorb	MBD2 inh
CCOC(=O)C1=C(C)c2ccccc2OC1(CC)C(=O)OCC (centres undefined)	0	0	-6	0	-1	0
CC(COc1ccc(S(C)(=O)=O)cc1)CN1CCC(C(O)(c2ccccc2)c2ccccc2)CC1 (centres undefined)	·	-3	·	-1	-1	4
CCCCCC(=O)N1CC2(C)CN(C(=O)CCCCC)CC(C)(C1)C2=O	1	6	0	23*	7	15*
O=C(COc1ccc(Cl)cc1)OCc1ccc(Cl)cc1	1	-2	-2	40*	-2	3
O=C(CSc1nnc(-c2ccccc2Br)o1)N1CCOCC1	1	2	8	0	3	-1
O=C(NCC(c1cccs1)N1CCOCC1)c1ccc([N+](=O)[O-])cc1 (centres undefined)	-3	-1	-1	25*	-3	1
COc1ccc(N2CC(C(=O)Nc3ncccc3C)CC2=O)cc1 (centres undefined)	11	2	-9	27*	-4	2
CC(C)(C)c1ccc(-c2noc(CCC(=O)NC3CC3)n2)cc1	·	-3	·	-2	4	3
O=C(CNC(=O)N1CC(=O)Nc2ccccc21)Nc1ccc(Cl)cc1	3	-4	-4	0	-11	-3
CCCC[C@@H]1C(=O)N2N=Cc3cc(C)c(C)cc3[C@H]2N2N=Cc3cc(C)c(C)cc3[C@@H]12	·	2	·	5	-10	7
COc1cc2oc3ccc(C#Cc4ccc(N)cc4)cc3c(=O)c2cc1OC	15	0	16	-6	7	1
O=C(Cn1cnc2sc(-c3ccccc3)cc2c1=O)NCc1ccco1	-6	11	3	50*	8	10
CCCCCNC(=O)C(c1cccc2ccccc12)n1c(=O)c(-c2ccccc2)nc2ccccc21 (centres undefined)	15	1	10	74*	0	-1
Cc1ccc(S(=O)(=O)N2CCCCC2)cc1NC(=O)c1cc(F)c(F)c(F)c1F	8	2	-6	22*	5	10
O=C(NCCc1c[nH]c2ccccc12)OCc1cn(Cc2cccc(Cl)c2)nn1	·	1	·	-1	8	-1
CCCC1CCC2(CC1)CCC2OC(=S)Nc1ccccc1C(F)(F)F (centres undefined)	·	6	·	-3	-11	-9
Cc1ccc(N2C(=O)C3C4C=CC(C4)C3C2=O)cc1C (centres undefined)	2	-2	1	-4	8	2
Cc1ccc(S(=O)(=O)N(C)[C@H]2C[C@H]3c4cc(N5CCOCC5)ccc4CCN3C[C@H]2[C@H](C)O)cc1	·	2	·	1	-13	2
Cc1ccc(C)c(NC(=O)CN(C)S(=O)(=O)c2cccc3cccnc23)c1	5	-2	2	27*	-14	13
CCNc1ccc2noc3c2c1C(=O)c1ccccc1-3	12	-11	3	-35	11	-19
CCOc1ccc(CNC(=O)CCc2cn(C)c3ccccc23)cc1OC	-2	-1	3	59*	1	3
CC(C)NC(=O)C(=O)Nc1ccc2c(c1)N(S(=O)(=O)c1cccs1)CCC2	11	2	-1	-1	3	-1
O=C(OCc1ccccc1)[C@H](Cc1ccccc1)NC(=O)[C@@H]1CC=C[C@@H]2CCN(CCc3ccccc3)C(=O)[C@@H]21	·	3	·	-1	-2	1
C[C@H](O)[C@@H]1CN2CCc3c([nH]c4c(-c5ccc6c(c5)OCO6)cccc34)[C@@H]2C[C@@H]1N(C)C(=O)NC1CCCCC1	·	3	·	-3	-6	-6
Cc1cc(C)cc(CC(=O)N2CCC2(C)C(=O)NS(=O)(=O)c2cccc(F)c2)c1 (centres undefined)	0	-4	-8	21*	-1	-1
SMILES	ARFGAP1 inhibitor	LEDGF integ inh	ASAP1 GAP inh	UHRF1 binding	TDP2 absorb	MBD2 inh
COc1cc(OC)c(NC(=S)NCc2ccccc2)cc1Cl	3	-3	1	65*	-21	3
O=C(CSc1ncn[nH]1)NCc1ccc(Cl)cc1	-10	1	-1	1	1	2
CSCCC(NC(=O)c1ccccc1Cl)C(=O)N1CCCCC1 (centres undefined)	4	-2	11	41*	7	1
Cc1ccc(C2C(C#N)=C(N)Oc3n[nH]c(-c4cccnc4)c32)o1 (centres undefined)	9	3	-5	-9	14	-4
CC(C)CCNCC(O)CON=C1c2ccccc2-c2ccccc21 (centres undefined)	-7	-10	6	25*	-14	-2
COC(=O)[C@]12C[C@H](CC(=O)NCc3ccc(OC)c(OC)c3)C(=O)N(CCc3ccc(OC)c(OC)c3)C1=C[C@H](C(C)C)O[C@@H]2C1CC1	·	-2	·	1	3	3
CC(C)CNC(=S)N1CCC(NC(=O)c2ccco2)CC1	3	-4	0	23*	-3	2
CC(=O)c1cc(-c2cccc([N+](=O)[O-])c2)c(=O)n2c1CCC2	·	-4	·	0	0	3
CSc1nnc(CNS(=O)(=O)c2ccc(Cl)cc2)n1C	10	-1	-15	26*	-3	-3
CCOc1ccc(Cl)cc1-c1cc(C(=O)NCc2cc(C(F)(F)F)cc(C(F)(F)F)c2)[nH]n1	6	3	-5	45*	-5	7
O=C(CNC(=O)c1ccc(Cl)cc1)OCc1nc2ccccc2s1	-9	-1	-3	25*	3	4
CC(C)C(NC(=O)C1CCCCC1)C(=O)NCCc1ccccc1 (centres undefined)	-7	-1	-6	21*	3	6
Cc1oc(-c2ccc(F)cc2)cc1-c1nn2c(-c3ccoc3C)nnc2s1	14	38*	11	40*	1	14*
Cc1ccc(N2C(=O)c3ccccc3C2Nc2ccc(S(=O)(=O)N3CCCCC3)cc2)nc1 (centres undefined)	12	4	6	77*	6	-4
O=C1c2ccccc2-c2onc3ccc(N4CCCC4)c1c23	-5	-4	-1	23*	17	1
O=C(NNC(=O)c1cccs1)c1ccc([N+](=O)[O-])cc1	-5	3	-6	21*	-15	-1
COc1cc(/C=C2\SC(=S)N(CC(=O)O)C2=O)ccc1OS(=O)(=O)c1ccc(C)cc1	3	-1	3	26*	7	3
CCCCOc1[nH]c2nc(-c3ccco3)n(Cc3ccco3)c(=N)c2c1C#N	9	19*	9	6	7	0
C=C(NC(=O)C(=C)NC(=O)c1csc(C2=NC3c4csc(n4)C4NC(=O)c5csc(n5)C(C(C)(O)C(C)O)NC(=O)C5CSC(=N5)/C(=C/C)NC(=O)C(C(C)O)NC(=O)c5csc(n5)C3(CC2)NC(=O)C(C)NC(=O)C(=C)NC(=O)C(=C)NC(=O)C(C(C)C)NC2C=Cc3c(C(C)O)cc(nc3C2O)C(=O)OC4C)n1)C(N)=O (centres undefined)	16	32*	-14	-2	5	7
CN(C)c1ccc(-c2nn3c(-c4ccc(Cl)cc4)nnc3s2)cc1	4	-1	-6	-1	9	-7
